According to the RNAGym collection of RNA variant scans (doi:10.1126/science.aae0568):
Variants at the floor of the assay were thinned out.

B1: tRNA (parent)
chain: GUUCCGUUGGCGUAAUGGUAACGCGUCUCCCUCCUAAGGAGAAGACUGCGGGUUCGAGUCCCGUACGGAACG

Variants of: B1
Assay: yeast fitness relative to wild type (ratio to wild type); higher = fitter; tRNA-Arg(CCU), competitive growth, 37 C, YPD
Outline: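 Amplicons of the tRNA-Arg(CCU) gene were sequenced, 100-nucleotide paired-end, from the start population and from each end population of a pooled yeast competition. The competition, in six parallel replicates, lasted 24 hours in YPD at 37°C. Fitness relative to wild type was calculated from changes in genotype frequencies. Genotypes had to have ≥ 100 starting reads, and estimates < 0.5 were set to 0.5.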

Going from GUUCCGUUGGCGUAAUGGUACCGCGUCUCCCUCCUAAGGAGAAGACUGCGGGUUAGUGUCCCGUACGGAACG to GUUCCGUUGGCGUAAUGGUACCGCGUCUCCCUCCUAAGGAGAAGAGUGCGGGUUUGAGUCCCGUACGGAACG, the yeast fitness falls from 0.535 to 0.523.

First: GUUCCGUUGGCGUAAUGGUACCGCGUCUCCCUCGUAAGGACAAGACUGCGGGUUCGAGUCCCGUACCGAACG
Second: GUUCCGUUGGCGUAAUGGUACCGCGUCUCCCUCUUAAGGAGAAGACUGCGGGUUCAAGUCCCGUACGGAACG
The yeast fitness of the first is higher: 0.653 for the first, 0.551 for the second.

First: GUUCCGUUGGCGUAAUGGUACCGCGUCUCCCUCUUAAGGAGAAGACUGUGGGUUCGAGUCCCAUACGGUACG
Second: GUUCCGUUGGCGUAAUGGUACCGCGUCUCCCUCCUAAGGAGAAGACUGCGGGUUCGAGUCUCGUACGGAACG
The yeast fitness of the first is lower: ≤ 0.5 for the first, 0.679 for the second.

Compared with GUUCCGUUGGCGUAAUGGUACCGCGUCUCCCUCCUAAGGAGAAGACUACGGGUUUGAGUCCCGUCCGGAACG, GUUCCGUUGGCGUAAUGGUACCACGUCUCCCUCCUAAGGAGAAGAGUGCGGGCUCGAGUCCCGUACGGAACG is higher in yeast fitness: ≤ 0.5 for the first, 0.698 for the second.

GUUCCGUUGGCGUAAUGGUACCGCGUCUCCCUUCUAAGGAGAAGACUGCGGGUUUGCGUCACGUACGGAACG and GUUCCGUUGGCGUAAUGGUACCGCCGCUCCCUCCUAAGGAGAAGACUGCGGGUUCGAGACCCGUACGGAACG cannot be ordered by yeast fitness: ≤ 0.5 for the first, ≤ 0.5 for the second.

First: GUUCCGUUGGCGUAAUGGUACCGCGUCUCCCUCCUAAGAAGAAGACUGAGGGUUCGAGUCCCGUACGGAACG
Second: GUUCCGUUGGCGUAAUGGUACCGCCGCUCCCUCCUAAGGAGAAGACUGCGGGUUCGAGACCCGUACGGACCG
The yeast fitness of the first is lower: ≤ 0.5 for the first, 0.559 for the second.

First: GUUCCGUUGGCGUAAUGGUACCGCGUCUCCCUCGUAAGGAGAAGACUGCGGGUUCGAGUACCGUACGGAACG
Second: GUUCCGUUGGCGUAAUGGUACCGCCUCUCCCUCCUAAGGAGAAGACUGCGGGUUCGGGUCCCGUACGGAACG
The yeast fitness of the first is lower: ≤ 0.5 for the first, 0.516 for the second.

GUUCCGUUGGCGUAAUGGUACCGCGUCUCCCUCCUAAGCAGUAGACUCCGGGUUCGAGUCCCGUACGGAACG and GUUCCGUUGGCGUAAUGGUACCGCGUCUCCCUUCUGAGAAGAAAACUGCGGGUUGGAGCCCCGUACGGAACG cannot be ordered by yeast fitness: ≤ 0.5 for the first, ≤ 0.5 for the second.

GUUCCGUUGGCGUAAUGGUACCGCGUCUCCCUCCUAAGGAGAAGACUGCGGGUUGGUGUCCCGUACAGAACG and GUUCCGUUGGCGUAAUGGUACCUCGUCUCCCUCCUAAGGAGAAGACUGCGGGUUCGAGGCCCGUACGGAACG cannot be ordered by yeast fitness: ≤ 0.5 for the first, ≤ 0.5 for the second.

GUUCCGUUGGCGUAAUGGUACCACGUCUCCCUCCUACGGAGAAGACUGCGGGUCCGAGUCCCGUGCGGAACG and GUUCCGUUGGCGUAAUGGUACCGCGUCUCCUUCCUAAACAGAAGACUGGGGGUUCGAGUCCCGUACGGAACG cannot be ordered by yeast fitness: ≤ 0.5 for the first, ≤ 0.5 for the second.

First: GUUCCGUUGGCGUAAUGGUACCGCGUCUCCCUCCUAAGGAGAAGACUACGGGUUCGAGUCCCGUACGGAACG
Second: GUUCCGUUGGCGUAAUGGUACCGCGUCUCCCUCCUAAGGAGAAGACUGCGGGUUAGAGUCCCGUACGGAACG
The yeast fitness of the first is higher: 0.854 for the first, 0.605 for the second.

Going from GUUCCGUUGGCGUAAUGGUACCGCGUCUCCCUCCUAAGGAGAAGACUGCGGGUUUGAGUCCCGUACGGAACG to GUUCCGUUGGCGUAAUGGUACCGCGUCUCCCUCCUAAGGAGAAGACUGCGGGUUGGAGUCCCGUACGGAACG, the yeast fitness falls from 0.712 to ≤ 0.5.

GUUCCGUUGGCGUAAUGGUACCGCGUCUCCCUCUUAAGGAGAAGACUGCGCGUUCGAGUCCCGUACGGAACG and GUUCCGUUGGCGUAAUGGUACCACGUCUCCCUCCUACGGAGAAGACUGCGGGUCCGAGUCCCGUACGGAACG cannot be ordered by yeast fitness: ≤ 0.5 for the first, ≤ 0.5 for the second.

First: GUUCCGUUGGCGUAAUGGUACCGCGUCUCCCUCCUAAGGAGAAGACUGCGGGUUCGAGUCCUGUCCGGAACG
Second: GUUCCGUUGGCGUAAUGGUACCGCGUCUCCCUCCUAAGGAGAAGACUGCCGGUUCGAGUCCCGUACGGAACG
The yeast fitness of the first is higher: 0.654 for the first, 0.584 for the second.

Going from GUUCCGUUGGCGUAAUGGUACCGCGUCUCCCUCCUAAGGAGAAGACUGCAGGUUCGAGUCCCGUACGGAACG to GUUCCGUUGGCGUAAUGGUACCGCGUCUCCCUCCUAACGAGAACACUGCGGGUUCGAGUCCCGUACGGAACG, the yeast fitness falls from 0.672 to 0.544.

Going from GUUCCGUUGGCGUAAUGGUACCGCGUCUCCCUUCUAAGGAGAAGACUGCGGGUUCGAGUCCCGUACGGAACG to GUUCCGUUGGCGUAAUGGUACCGCGUCUCCCUCCUAAGGAGAAGACUGCGGGUUCGAGUCCCAUACGGAACG, the yeast fitness rises from 0.687 to 0.88.

GUUCCGUUGGCGUAAUGGUACCGCGUCUCCCUCCUAAGGAGAAGAUUGCGGGUUCGAGUCGCGUACGGAACG and GUUCCGUUGGCGUAAUGGUACCGCGUCUCCCUACUAAGGAGAAGACUGCGGGUUCGAGUCUCGUACGGAACG cannot be ordered by yeast fitness: ≤ 0.5 for the first, ≤ 0.5 for the second.

Compared with GUUCCGUUGGCGUAAUGGUACCGCGUCUCCCUCUUAAGGAGAAGACUGUGGGUUCGAGUCCCGUACGGUACG, GUUCCGUUGGCGUAAUGGUACCGCGUCUCCCUCCUAAGGAGAAGACUGCGGGUUUGAGUCCCGUACGGCACG is lower in yeast fitness: 0.53 for the first, ≤ 0.5 for the second.

For GUUCCGUUGGCGUAAUGGUACCGCGUCUCCCUCUUAAGGAGAAGACUGCGGGUUCGAGUCCCGUUCGGAACG, the yeast fitness was ≤ 0.5.
